AC50 data for 76 compounds are collected here from PubChem BioAssay AID449754 (Broad Institute, 2010).

In the test the test system is MEF Bax/Bak KO A1-BIM, caspase-Glo luminescence, 3 h. The test is described as follows: caspase signal in Bax-Bak null A1-BIM cells – cell-based, Bax-Bak knockout MEF, A1-2A-BIM, luminescence, counter-screen for A1 inhibitor project, dose response (AID 449754).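 Further: counterscreen where caspase activation signals off-target toxicity not A1 inhibition.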 Summed up:
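Material: Bax/Bak-knockout mouse embryonic fibroblasts expressing A1-2A-BIM | Quantity: 2500 cells per well, seeded one day before compound | Buffer or medium: RPMI-1640, 10% FBS | Incubation: 3 h compound at 37 °C, 1 h detection at RT | Signal: CaspaseGlo luminescence, reagent diluted 1:1 in 50 mM HEPES | Evaluation: Caspase activity from luminescent signal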
(The purpose of a counterscreen is to sort out artefacts and off-target activity.)

SMILES strings stand for the structures. Inconclusive results are not listed. Active and inactive are the calls of the source.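 How the source made its calls: active means compounds whose fitted caspase activation AC50 is no more than tenfold above the top tested dose; inconclusive means flat fit with 30 to 70% activity, or a failed fit; inactive means the rest.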 Some results are limits rather than exact numbers.

As to `CC1CCc2c(sc3nc(C(C)(C)C)nc(N4CCN(C(=O)CCl)CC4)c23)C1` (stereo unspecified), the concentration at half-maximal activity (AC50) is 12.3 µM.

For `CC[C@H]1CN2CCc3cc(OC)c(OC)cc3[C@@H]2C[C@@H]1C[C@H]1NCCc2cc(OC)c(OC)cc21`, the AC50 was > 35 µM (inactive).

`COc1cccc(C(=O)C(C#N)=C(SC)SC)c1`: the AC50 is > 35 µM (inactive).

Turning to `COc1ccc(C[C@H]2NC[C@H](O)[C@H]2OC(C)=O)cc1`, the AC50 was > 35 µM (inactive).

As to `COc1ccc(OC)c2sc(N(CCCN(C)C)C(=O)c3ccc(S(=O)(=O)N4CCc5ccccc5C4)cc3)nc12`, the AC50 was > 35 µM (inactive).

In the case of `CCOc1ccc(OCC(=O)N(CCC2=CCCCC2)c2c(N)n(Cc3ccccc3)c(=O)[nH]c2=O)cc1`, the concentration at half-maximal activity (AC50) is 18.8 µM.

Consider `COc1cc(/C=C(/C#N)C(=O)Nc2ccc(Cl)cc2)ccc1Oc1nc(Cl)ncc1F`, for which the AC50 was > 35 µM (inactive).

For `O=C1/C(=C/c2ccc(N3CCOCC3)o2)SC(=Nc2ccccc2)N1CCc1c[nH]c2ccccc12`, the concentration at half-maximal activity (AC50) was 6.82 µM.

Consider `NC(=S)c1cn(C2OC(CO)C(O)C2O)c2ncnc(N)c12` (stereo unspecified), for which the AC50 was > 35 µM (inactive).

For `Cc1ccc(N(Cc2cc(=O)[nH]c3ccccc23)C(=O)CCl)cc1`, the AC50 was > 35 µM (inactive).

On to `Cc1ccc(NC(=O)c2ccc(NCC3CCCO3)c([N+](=O)[O-])c2)cc1Cl` (stereo unspecified), for which the AC50 is > 35 µM (inactive).

As for `CC(=O)Nc1ncnc2c1c(-c1ccc(Cl)cc1)nn2C(C)(C)C`, the AC50 was > 35 µM (inactive).

As to `C#CC(=O)N(c1cc(OC)ccc1OC)C(C(=O)NC1CCCC1)c1cccs1` (stereo unspecified), the AC50 is > 35 µM (inactive).

Regarding `CCOC(=O)/C=c1\s/c(=C\c2ccc(C(=O)OC)cc2)c(=O)n1CC(=O)Nc1ccccc1`, the AC50 was > 35 µM (inactive).

As to `COc1ccc(-c2oc(=O)c3cc(OC)c(OC)cc3c2/C=C/c2cccc([N+](=O)[O-])c2)cc1`, the AC50 is > 35 µM (inactive).

With `Cc1ccc(NC(=S)NC(NC(=O)Cc2cccc3ccccc23)C(Cl)(Cl)Cl)cc1` (stereo unspecified), the half-maximal activity concentration (AC50) is 22.9 µM.

With `Cc1nc(SCc2nc3c([N+](=O)[O-])cccc3[nH]2)c2oc3ccccc3c2n1`, the AC50 was > 35 µM (inactive).

For the compound `Cn1c(=NC(=O)CCl)sc2ccccc21`, the AC50 is > 35 µM (inactive).

In the case of `CCOc1cc(/C=N/Nc2cc(C)nc(-n3nc(C)cc3C)n2)ccc1O`, the AC50 is > 35 µM (inactive).

Turning to `Cc1c(C=O)c(C=O)c(C)n1Cc1ccccc1`, the AC50 is > 35 µM (inactive).

With `CC(C)(C)C1CCc2onc(C(=O)Nc3cccc(O)c3)c2C1` (stereo unspecified), the AC50 was > 35 µM (inactive).

For `CC1CCN(Cc2c(C(=O)N/N=C/c3ccc(C(C)(C)C)cc3)nnn2-c2nonc2N)CC1`, the AC50 is > 35 µM (inactive).

Regarding `CCc1ccc2nc(N(CCCN(C)C)C(=O)c3ccc(S(=O)(=O)N4CCc5ccccc5C4)cc3)sc2c1`, the AC50 was > 35 µM (inactive).

Turning to `O=C(Nc1ccc(Cl)cc1Cl)c1cccc(N2C(=O)C=CC2=O)c1`, the AC50 is > 35 µM (inactive).

In the case of `COc1ccc(OC)c(NC(=O)c2cc(-c3cc(C)ccc3O)n[nH]2)c1`, the AC50 is > 35 µM (inactive).

Take `CC(C)(C)C1C/C(=C/c2ccccn2)C(=O)/C(=C/c2ccccn2)C1` (stereo unspecified): the AC50 was 8.26 µM.

On to `COc1ccc2c(c1)[nH]c1c(=O)n(/N=C/C3C(C)C=C(C)CC3C)c(=O)[nH]c12` (stereo unspecified), for which the AC50 is > 35 µM (inactive).

With `O=C(Oc1cccc(/C=N/Nc2nc(Nc3ccccc3)nc(N3CCOCC3)n2)c1)c1ccco1`, the AC50 is > 35 µM (inactive).

Take `CCS(=O)(=O)c1ncc(Cl)c(C(=O)Nc2ccccc2OC)n1`: the AC50 was > 35 µM (inactive).

For the compound `CC(C)c1cccc(-c2ccc3c(c2)S(=O)(=O)c2cccc(C(=O)NC4CCCC4)c2C3=O)c1`, the AC50 was > 35 µM (inactive).

`CCOC(=O)CSC1=N/C(=C/c2ccc(-n3cncn3)cc2)C(=O)N1C(C)=O`: the AC50 was > 35 µM (inactive).

As for `CCc1cc2c(=O)c(-c3cnn(-c4ccccc4)c3)c(C)oc2cc1OCC(=O)Nc1cccc(C)c1`, the AC50 is > 35 µM (inactive).

As for `Cc1ccc(C#N)c(SCC(=O)Nc2nccs2)n1`, the AC50 was > 35 µM (inactive).

With `C=CC(=O)Nc1ccc(CN2C(=O)N(c3c(Cl)c(OC)cc(OC)c3Cl)Cc3cnc(NCCCCN(CC)CC)nc32)cc1`, the AC50 was > 35 µM (inactive).

Turning to `COc1ccccc1C(=O)Nc1ccnn1C1CCN(Cc2cn(C)c3ccccc23)CC1`, the AC50 was > 35 µM (inactive).

For `COc1ccc(NC(=O)c2cccc3c2C(=O)c2ccc(-c4ccc(F)cc4OCc4ccccc4)cc2S3(=O)=O)cc1`, the AC50 is > 35 µM (inactive).

`Nc1nc(F)nc2c1ncn2[C@@H]1O[C@H](CO)[C@@H](O)[C@H]1O`: the AC50 was > 35 µM (inactive).

Turning to `COc1cc2ncnc(NCc3ccc(F)cc3)c2cc1OC`, the AC50 was > 35 µM (inactive).

For the compound `COCc1cc(C)nc(SCC(=O)Nc2nc(C)cs2)c1C#N`, the AC50 is > 35 µM (inactive).

As for `Cc1cccc(NC(=O)/C(C#N)=C/c2cn(CC(=O)NCc3ccco3)c3ccccc23)c1`, the AC50 is > 35 µM (inactive).

With `CCOCCCNC(=O)c1ccc2c(c1)N=C(CC)c1cc(Br)ccc1S2`, the AC50 was > 35 µM (inactive).

For the compound `CC(C)N=c1scc(-c2ccco2)n1/N=C/c1ccc(O)c(O)c1`, the AC50 is > 35 µM (inactive).

On to `CCOc1ccc(NCc2cccn2-c2nnc(N3CCC(C(=O)NCCCN4CC(C)CC(C)C4)CC3)s2)cc1` (stereo unspecified), for which the AC50 was > 35 µM (inactive).

Regarding `O=C(NCCc1ccccc1)C(c1cccs1)N(C(=O)CCl)c1ccc(Cl)cc1` (stereo unspecified), the AC50 is 6.03 µM.

`CCSc1nnc(NC(=O)c2nc(S(=O)(=O)Cc3ccc(F)cc3)ncc2Cl)s1`: the AC50 is > 35 µM (inactive).

In the case of `COc1cc(NC(=O)c2ccccc2F)ccc1NC(=O)c1cc2ccccc2o1`, the AC50 was > 35 µM (inactive).

Consider `CCS(=O)(=O)c1ncc(Cl)c(C(=O)Nc2ccc(S(=O)(=O)N3CCC(C)CC3)cc2)n1`, for which the AC50 was > 35 µM (inactive).

Regarding `CC(=O)Nc1ccc(NC(=O)C(=O)NCC(c2ccco2)N2CCc3ccccc32)cc1` (stereo unspecified), the AC50 is 35.8 µM.

For the compound `COc1cc(/C=C(/C#N)c2nc3ccccc3[nH]2)ccc1OCC(=O)Nc1ccccc1C(C)C`, the AC50 was > 35 µM (inactive).

As for `COc1ccc(Oc2cc(NC(=O)c3nn(C)cc3[N+](=O)[O-])cc([N+](=O)[O-])c2)cc1`, the AC50 is > 35 µM (inactive).

For the compound `Cc1cc(=O)[nH]c(SCC(=O)Nc2ccc(Br)cc2)c1C#N`, the AC50 was > 35 µM (inactive).

For `COc1ccc(OC[C@@H](O)CNC(=O)c2cccc3c2C(=O)c2ccc(-c4ccc(F)cc4OCc4ccccc4)cc2S3(=O)=O)cc1`, the AC50 was > 35 µM (inactive).

Turning to `CC(=O)Nc1sc(N/N=C\c2cccc(Cl)c2)nc1-c1cccs1`, the AC50 is > 35 µM (inactive).

As for `N#Cc1c(C(F)(F)F)cc(-c2ccccc2)nc1SCC(=O)Nc1sc2c(c1C#N)CCC2`, the AC50 was > 35 µM (inactive).

Take `Oc1[nH]c2ccc(Br)cc2c1N=NC(=S)Nc1ccc(F)cc1`: the AC50 was > 35 µM (inactive).

`C=C1/C=C(\C)[C@](C)(O)C[C@H](O)CC(=O)[C@H](O)[C@@H](O)[C@H](C)C[C@H](C)OC(=O)/C(C)=C/CC/C=C/[C@@H]2O[C@H]2C[C@H](C)C1`: the AC50 was > 35 µM (inactive).

Consider `CCc1nnc(NC(=O)c2nc(S(=O)(=O)Cc3ccccc3)ncc2Cl)s1`, for which the AC50 was > 35 µM (inactive).

Take `Cn1cc([N+](=O)[O-])c(C(=O)Nc2cc(Oc3ccccc3)cc([N+](=O)[O-])c2)n1`: the AC50 was > 35 µM (inactive).

Turning to `CCOc1cc(C(=O)CSc2nnc(CNc3ccc(Cl)cc3)o2)ccc1NC(=O)CC`, the AC50 was 17.6 µM.

For the compound `COc1ccc(-c2ccc3c(c2)S(=O)(=O)c2cccc(C(=O)NCCOc4ccccc4)c2C3=O)cc1OC`, the AC50 was > 35 µM (inactive).

Consider `Cc1ccc(S(=O)(=O)c2nnn3c2nc(Nc2cccc(C)c2)c2ccccc23)cc1`, for which the AC50 is > 35 µM (inactive).

Consider `CCC(Sc1nc2cc3c(cc2c(=O)n1Cc1ccco1)OCO3)C(=O)Nc1cccc(OC)c1` (stereo unspecified), for which the AC50 was > 35 µM (inactive).

For `Cc1cc(NC(=O)/C(C#N)=C/c2ccc(-c3ccc(SC(F)F)cc3)o2)n(-c2ccccc2)n1`, the AC50 was > 35 µM (inactive).

Regarding `Cc1ccc(NC(=O)c2cc(N3C(=O)C=CC3=O)ccc2N2CCOCC2)cc1Cl`, the AC50 was > 35 µM (inactive).

Turning to `O=C1C2C3C=CC(CO)(O3)C2C(=O)N1c1ccc(-c2ccccc2)cc1` (stereo unspecified), the AC50 is > 35 µM (inactive).

Regarding `COc1cc2c(-c3ccccc3)c(C)oc2cc1/C=N/NC(N)=S`, the AC50 is > 35 µM (inactive).

On to `CC(=O)OC(C)(C)/C=C/C(=O)[C@](C)(O)C1[C@H](O)C[C@@]2(C)C3CC=C4C(C[C@H](O)C(=O)C4(C)C)[C@]3(C)C(=O)C[C@]12C` (stereo partly specified), for which the AC50 is > 35 µM (inactive).

For the compound `COC(=O)CSc1nc(N)c2c3c(sc2n1)C(c1ccccc1)SC(c1ccccc1)C3` (stereo unspecified), the AC50 is > 35 µM (inactive).

As to `CCn1c(SCC(=O)c2ccccc2)nnc1-c1cc2cc(Br)ccc2o1`, the AC50 was > 35 µM (inactive).

In the case of `COc1cc(-c2cc(-c3ccccc3)nc(SCC(=O)Nc3nccs3)c2C#N)cc(OC)c1OC`, the AC50 was > 35 µM (inactive).

As for `CCOC(=O)c1sc(NC(=O)CSc2nc(C)cc(C)c2C#N)c(C#N)c1C`, the AC50 was > 35 µM (inactive).

Turning to `Cc1ccc(C)c(S(=O)(=O)NCC(=O)Nc2sc3c(c2C(N)=O)CCC(C)C3)c1` (stereo unspecified), the AC50 is > 35 µM (inactive).

For the compound `COc1ccccc1CCNC(C)CCc1ccc(O)cc1` (stereo unspecified), the AC50 was > 35 µM (inactive).

Take `CCc1ccccc1NC(=O)C(CC)Sc1nc2cc3c(cc2c(=O)n1Cc1ccco1)OCO3` (stereo unspecified): the AC50 is > 35 µM (inactive).

Consider `O=C(CN(c1ccc(Br)cc1)S(=O)(=O)c1ccc(Cl)c([N+](=O)[O-])c1)NCCc1ccccc1`, for which the AC50 was > 35 µM (inactive).

Consider `COc1ccccc1-c1cn[nH]c1-c1ccc(OCc2ccccc2)cc1O`, for which the AC50 is > 35 µM (inactive).

In general, AC50 refers to the midpoint of the concentration-response curve, whichever way the signal moves.
